Test results reported in ChEMBL document CHEMBL5038597 (J Med Chem, 2021).
Each block holds one compound with its values, some of them ahead of it. The source made the active and inactive calls. The rule behind the calls is not given here.

Assays:
[1] = test system: THP-1; experiment: Cytotoxicity against human THP-1 monocytes assessed as LDH release at 1 pM incubated for 24 hrs in absence of LPS by LDH assay; format: toxicity, cell-based; details: thp-1, 24 h
Procedure, shortened: (§1)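 THP-1-Lucia monocytes (1 × 10⁵/well) exposed 24 h to compound without LPS (1 pM upward; 0.1% ethanol vehicle). Supernatant LDH absorbance at 490 nm with 690 nm background; 2% Triton X-100 lysis defined maximum release, untreated cells spontaneous release; expressed as % LDH release relative to LPS ± SEM, n = 3.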

[2] = target: T1, Nuclear factor NF-kappa-B complex (Homo sapiens) (UniProt Q00653+P19838+Q04206); experiment: Inhibition of LPS-induced NF-kappaB activation in human THP-1 monocytes expressing luciferase gene at 0.01 to 100 nM pretreated for 30 mins followed by LPS stimulation and measured after 24 hrs by bioluminescence analysis; format: cell-based; details: dose 0.01-100 nM, time 24.5 hr
T1 sequence (P19838 whole entry, looked up): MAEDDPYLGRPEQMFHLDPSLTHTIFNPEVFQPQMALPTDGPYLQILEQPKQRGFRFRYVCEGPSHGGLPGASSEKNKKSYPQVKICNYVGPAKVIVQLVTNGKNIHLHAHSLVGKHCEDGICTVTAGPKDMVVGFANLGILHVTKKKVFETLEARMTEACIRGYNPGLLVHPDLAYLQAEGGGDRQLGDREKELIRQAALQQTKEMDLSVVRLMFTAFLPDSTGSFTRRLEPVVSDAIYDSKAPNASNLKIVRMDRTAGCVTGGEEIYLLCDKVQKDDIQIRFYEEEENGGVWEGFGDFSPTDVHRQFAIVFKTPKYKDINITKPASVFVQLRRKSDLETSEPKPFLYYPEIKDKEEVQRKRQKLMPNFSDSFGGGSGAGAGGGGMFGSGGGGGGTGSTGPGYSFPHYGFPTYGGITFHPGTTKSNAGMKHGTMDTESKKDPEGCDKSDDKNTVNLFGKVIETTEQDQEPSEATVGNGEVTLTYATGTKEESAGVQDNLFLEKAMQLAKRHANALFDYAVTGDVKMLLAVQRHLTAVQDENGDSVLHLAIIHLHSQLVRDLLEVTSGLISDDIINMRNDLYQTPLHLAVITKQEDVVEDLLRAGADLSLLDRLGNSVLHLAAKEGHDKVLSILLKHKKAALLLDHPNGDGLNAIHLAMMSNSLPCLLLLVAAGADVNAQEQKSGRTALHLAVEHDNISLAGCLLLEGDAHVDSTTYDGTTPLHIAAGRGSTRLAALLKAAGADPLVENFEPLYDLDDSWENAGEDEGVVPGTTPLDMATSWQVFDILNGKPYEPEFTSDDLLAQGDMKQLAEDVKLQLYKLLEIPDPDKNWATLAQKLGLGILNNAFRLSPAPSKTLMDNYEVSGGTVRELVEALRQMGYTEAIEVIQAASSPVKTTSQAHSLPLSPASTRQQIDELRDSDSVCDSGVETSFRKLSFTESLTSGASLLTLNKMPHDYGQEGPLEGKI
T1 sequence (Q00653 whole entry, looked up): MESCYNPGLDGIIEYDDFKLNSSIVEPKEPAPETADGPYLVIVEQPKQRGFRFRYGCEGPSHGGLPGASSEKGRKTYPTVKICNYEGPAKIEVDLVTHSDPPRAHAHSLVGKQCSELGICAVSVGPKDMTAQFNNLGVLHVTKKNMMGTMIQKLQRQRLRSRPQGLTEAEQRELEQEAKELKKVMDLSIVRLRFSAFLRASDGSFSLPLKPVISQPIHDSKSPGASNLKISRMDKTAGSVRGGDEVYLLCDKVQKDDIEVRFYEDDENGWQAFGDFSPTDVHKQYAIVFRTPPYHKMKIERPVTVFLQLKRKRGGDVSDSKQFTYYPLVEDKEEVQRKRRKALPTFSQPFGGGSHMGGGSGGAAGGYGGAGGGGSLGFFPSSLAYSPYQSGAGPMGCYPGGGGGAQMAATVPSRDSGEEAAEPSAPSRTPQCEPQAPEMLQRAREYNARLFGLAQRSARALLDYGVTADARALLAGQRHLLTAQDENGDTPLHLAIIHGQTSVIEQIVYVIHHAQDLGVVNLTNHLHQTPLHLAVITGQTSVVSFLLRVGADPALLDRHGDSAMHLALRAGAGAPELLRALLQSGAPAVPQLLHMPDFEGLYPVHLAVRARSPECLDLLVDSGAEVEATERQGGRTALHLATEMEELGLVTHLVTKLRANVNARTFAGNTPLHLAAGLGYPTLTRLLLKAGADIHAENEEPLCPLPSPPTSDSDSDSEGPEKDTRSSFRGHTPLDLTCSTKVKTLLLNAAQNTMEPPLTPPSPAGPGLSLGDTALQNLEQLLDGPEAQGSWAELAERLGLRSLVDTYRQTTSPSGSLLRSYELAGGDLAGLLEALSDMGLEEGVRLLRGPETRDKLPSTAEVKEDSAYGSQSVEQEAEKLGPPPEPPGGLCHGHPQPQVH
T1 sequence (Q04206 whole entry, looked up): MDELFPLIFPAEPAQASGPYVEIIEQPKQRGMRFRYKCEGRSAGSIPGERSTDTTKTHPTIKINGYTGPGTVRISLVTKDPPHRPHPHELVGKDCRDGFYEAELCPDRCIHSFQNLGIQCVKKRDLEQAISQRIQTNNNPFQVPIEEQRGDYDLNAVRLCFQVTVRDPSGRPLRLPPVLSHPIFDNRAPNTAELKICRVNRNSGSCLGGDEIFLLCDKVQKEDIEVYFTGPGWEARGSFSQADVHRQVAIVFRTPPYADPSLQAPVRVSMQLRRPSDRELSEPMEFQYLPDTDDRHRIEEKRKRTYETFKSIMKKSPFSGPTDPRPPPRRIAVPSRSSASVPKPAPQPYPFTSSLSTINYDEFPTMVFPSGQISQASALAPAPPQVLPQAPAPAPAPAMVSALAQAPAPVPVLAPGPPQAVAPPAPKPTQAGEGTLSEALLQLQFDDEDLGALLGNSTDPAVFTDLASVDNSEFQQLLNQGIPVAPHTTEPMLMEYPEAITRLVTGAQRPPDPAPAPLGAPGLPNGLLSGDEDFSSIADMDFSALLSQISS
Procedure, shortened: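 Secreted luciferase in supernatant read with QUANTI-Luc by bioluminescence, normalized to BCA protein (lum/abs ratio, two replicates), expressed as % of LPS response; mean ± SEM, n = 3.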

[3] = test system: THP-1; experiment: Anti-inflammatory activity against human THP-1 monocytes assessed as reduction in LPS-induced IL-1beta release at 0.01 nM to 100 nM pretreated for 30 mins followed LPS stimulation and measured after 24 hrs by multiplex chemiluminescence detection method; format: functional; details: time 24.5 hrs
Procedure, shortened: (§2)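 THP-1-Lucia NF-κB monocytes (1 × 10⁵/well, 0.1% FBS medium) pretreated 30 min with compound (ethanol stock, final 0.1% ethanol vehicle), then 50 ng/mL LPS for 24 h.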

[4] = species: Mus musculus; experiment: Anti-inflammatory activity in zymosan-induced C57BL/6J mouse model of peritonitis assessed as change in macrophage cell count; format: functional, organism-based
[5] = test system: Mus musculus; experiment: Anti-inflammatory activity in C57BL/6J mouse model of carrageenan-induced paw edema assessed as reduction in paw swelling at 2 ug/kg, ip administered 30 mins prior to carrageenan injection; format: functional, organism-based; details: dose 2.0 µg/kg
Procedure, shortened: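 Male C57BL/6 mice dosed 30 min before intraplantar 50 μL 1% carrageenan (saline in contralateral paw); test compound 2 μg/kg ip, naproxen 50 mg/kg po. Paw thickness difference tracked over time (to 72 h) with a lever gauge as edema index; mean ± SEM, n = 3 mice/group.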

[6] = species: Mus musculus; experiment: Anti-inflammatory activity in zymosan-induced C57BL/6J mouse model of peritonitis assessed as change in polymorphonuclear cell count; format: functional, organism-based
Procedure, shortened: (§3)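 Male C57BL/6J mice (9 weeks) given zymosan 1 mg/mouse ip (40 mg/kg); compound (2 or 6 μg/kg) or dexamethasone (1 mg/kg) ip 30 min before and 1 h after zymosan. Peritoneal lavage 24 h post-zymosan; cells counted with Turk's solution, stained Ly6G/F4/80/CD11b, PMN as Ly6G⁺ by flow cytometry; % of vehicle + zymosan maximal response; n = 5 mice/group, one-way ANOVA.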

[7] = test system: THP-1; experiment: Cytoprotection against LPS-stimulated human THP-1 monocytes toxicity assessed as fold reduction in LDH release at 0.001 to 1000 nM incubated for 24 hrs by LDH assay; format: functional; details: dose 0.001-1000 nM
Procedure, shortened: (§4)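 Supernatant LDH read at 490 nm minus 690 nm background; maximum release from 2% Triton X-100 lysis; expressed as % LDH release relative to LPS ± SEM, n = 3.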

[8] = test system: Mus musculus; experiment: (§5) Anti-inflammatory activity in zymosan-induced C57BL/6J mouse model of peritonitis assessed as maximal response at 6 ug/kg, ip treated 30 mins prior to zymosan administration and once again 1 hr after zymosan administration and measured 24 hrs post zymosan injection by flow cytometry analysis (reference value: 100 %); format: functional; details: dose 6 µg/kg; time 24.5 hrs; procedure, shortened: as §3
[9] = species: Mus musculus; experiment: Anti-inflammatory activity in zymosan-induced C57BL/6J mouse model of peritonitis assessed as change in monocyte cell count; format: functional, organism-based
[10] = test system: THP-1; experiment: Cytotoxicity against human THP-1 monocytes assessed as LDH release at 0.001 to 1000 nM incubated for 24 hrs in absence of LPS by LDH assay; format: toxicity, cell-based; details: thp-1, 24 h, 1 µM, dose 0.001-1000 nM; procedure, shortened: as §1
[11] = test system: Mus musculus; experiment: Anti-inflammatory activity in zymosan-induced C57BL/6J mouse model of peritonitis assessed as reduced neutrophil influx at 6 ug/kg, ip treated 30 mins prior to zymosan administration (reference value: 100 %); parameters: scale not given: the % may be the effect or the level left; details: 0.5 h
[12] = test system: THP-1; experiment: Anti-inflammatory activity against human THP-1 monocytes assessed as […] in LPS-induced IL-8 release at 1 nM by multiplex chemiluminescence detection method; format: functional, cell-based; procedure, shortened: as §2
[13] = test system: Mus musculus; experiment: as §5, with “total number of polymorphonuclear cells” for “maximal response”, “4.7 +/- 0.5 x10^6 /ml)” for “100 %)”; format: functional; details: dose 6 µg/kg; time 24.5 hrs; procedure, shortened: as §3
[14] = test system: Mus musculus; experiment: Anti-inflammatory activity in zymosan-induced C57BL/6J mouse model of peritonitis assessed as reduced neutrophil influx at 11 mg/kg, ip treated 1 hr prior to zymosan administration (reference value: 100 %); format: functional; parameters: scale not given: the % may be the effect or the level left
[15] = test system: THP-1; experiment: Cytoprotection against LPS-stimulated human THP-1 monocytes toxicity assessed as reduction LDH release at 1 uM incubated for 24 hrs by LDH assay; format: functional; procedure, shortened: as §4
[16] = test system: Mus musculus; experiment: as §5, with “1 mg/kg,” for “6 ug/kg,”; format: functional; details: time 24.5 hrs; procedure, shortened: as §3
[17] = test system: THP-1; experiment: Cytotoxicity against human THP-1 monocytes assessed as LDH release at 1 uM incubated for 24 hrs in absence of LPS by LDH assay; format: toxicity, cell-based; details: thp-1, 24 h; procedure, shortened: as §1
[18] = test system: THP-1; experiment: Anti-inflammatory activity against human THP-1 monocytes assessed as reduction in LPS-induced IFNgamma release at 0.01 nM to 100 nM pretreated for 30 mins followed LPS stimulation and measured after 24 hrs by multiplex chemiluminescence detection method; format: functional; details: time 24.5 hrs; procedure, shortened: as §2
[19] = test system: THP-1; experiment: Anti-inflammatory activity against human THP-1 monocytes assessed as reduction in LPS-induced IFNgamma release pretreated for 30 mins followed LPS stimulation and measured after 24 hrs by multiplex chemiluminescence detection method; format: functional, cell-based; procedure, shortened: as §2
[20] = target: T1, Nuclear factor NF-kappa-B complex (Homo sapiens); experiment: Inhibition of TNFalpha-stimulated NF-kappaB activity (unknown origin) expressed in mouse primary smooth muscle cells at 1 nM pretreated for 30 mins followed by TNFalpha stimulation and incubated for 24 hrs by SEAP reporter gene assay; format: cell-based; details: THP-1, time 24.5 hrs
Procedure, shortened: (§6)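 Mouse primary vascular SMCs in DMEM with 25 mM glucose, serum-restricted (1% FBS) 24 h, transfected 24 h with pNF-κB-SEAP, pretreated 30 min, then TNF-α 1 ng/mL for 24 h; 0.1% ethanol vehicle. Secreted alkaline phosphatase measured in supernatant; fold change vs vehicle, mean ± SEM of 6–8 independent experiments.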

[21] = test system: THP-1; experiment: Anti-inflammatory activity against human THP-1 monocytes assessed as reduction in LPS-induced IFNgamma release at 1 pM pretreated for 30 mins followed LPS stimulation and measured after 24 hrs by multiplex chemiluminescence detection method; format: functional, cell-based; details: time 24.5 hrs; procedure, shortened: as §2
[22] = test system: THP-1; experiment: Induction of phagocytosis in human THP-1-MF0 macrophages at 100 nM pretreated for 30 mins followed by fluorescently labeled Escherichia coli derived bio-particles addition and measured after 2 hrs; format: functional, cell-based; details: time 2.5 hrs
Procedure, shortened: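 THP-1 monocytes differentiated with 16 nM PMA 48 h plus 24 h rest; 1 × 10⁵ macrophages/well in 0.1% serum adhered 1.5 h, treated 30 min (1 fM–1 μM), medium replaced with fluorescent E. coli bioparticles for 2 h at 37 °C in dark; trypan blue quench 1 min; bottom-read fluorescence Ex480/Em520; fold change vs vehicle, n = 3.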

[23] = test system: HEK293; experiment: Agonist activity at ALX/FPR2 receptor (unknown origin) expressed in HEK-293 cells assessed as increase in calcium flux at 0.01 to 100 nM by Fluo-4 staining based assay; format: cell-based; details: Homo sapiens, filed as agonist, dose 0.01-100 nM
Procedure, shortened: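 HEK-293 cells stably double-transfected with ALX/FPR2 and Gαq (Geneticin 500 and Hygromycin 100 μg/mL selection); wild-type HEK-293 as specificity control. Cultured 18 h, loaded with Fluo-4 (37 °C, 1 h), compounds injected in-reader (10 pM–100 nM). Baseline-to-peak calcium fluorescence difference expressed as % of LXA₄ peak; ATP 1 μM and W-peptide 2 nM positive controls; n = 3 independent experiments.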

[24] = target: T1, Nuclear factor NF-kappa-B complex (Homo sapiens); experiment: Inhibition of TNFalpha-stimulated NF-kappaB activity (unknown origin) expressed in mouse primary smooth muscle cells at 0.1 nM pretreated for 30 mins followed by TNFalpha stimulation and incubated for 24 hrs by SEAP reporter gene assay; format: cell-based; details: time 24.5 hrs; procedure, shortened: as §6

Compound: CCCCC[C@@H](O)c1c(/C=C/[C@@H](O)[C@@H](O)CCCC(=O)OC)nc(C)n1C
Activity [1]: Non-Toxic

Imax [2]: 25%
Compound: CCCCC[C@H](O)c1nc2ccccc2nc1/C=C/[C@@H](O)[C@@H](O)CCCC(=O)OC
Activity [3]: inactive

Compound: CCCCC[C@@H](O)c1nc2ccccc2nc1/C=C/[C@@H](O)[C@@H](O)CCCC(=O)OC
Activity [4]: inactive
Activity [5]: Active
Activity [6]: inactive
fold change (FC) [7]: 1.3
Activity [8]: 68%
Activity [9]: inactive
Activity [10]: Non-Toxic
Activity [11]: 22.5%
Activity [12]: Active
Activity [13]: 3.2 10^6/ml

Compound: C[C@@H]1C[C@H]2[C@@H]3CCC4=CC(=O)C=C[C@]4(C)[C@@]3(F)[C@@H](O)C[C@]2(C)[C@@]1(O)C(=O)CO [DEXAMETHASONE]
Activity [4]: inactive
Activity [6]: inactive
Activity [14]: 33.5%
Activity [9]: inactive
Activity [15]: inactive
Activity [16]: 51%
Activity [17]: Non-Toxic

Compound: CCCCCCC[C@H](O)c1nc2ccccc2nc1/C=C/[C@@H](O)[C@@H](O)CCCC(=O)OC
Activity [10]: Non-Toxic

Imax [2]: 30%
IC50 [19]: 1 pM
Compound: CCC[C@@H](O)c1nc2ccccc2nc1/C=C/[C@@H](O)[C@@H](O)CCCC(=O)OC
Imax [18]: 85%
Activity [10]: Non-Toxic

inhibition [20]: Active
Compound: CCCCC[C@@H](O)c1ccccc1/C=C/[C@@H](O)[C@@H](O)CCCC(=O)OC
Activity [1]: Non-Toxic
Activity [21]: inactive

Compound: CCCCC[C@H](O)c1nc2ccccc2nc1/C=C/[C@H]1OC(C)(C)O[C@H]1CCCC(=O)OC
Activity [10]: Toxic

inhibition [24]: Active
Compound: CCCCC[C@H](O)/C=C/C=C\C=C\C=C\[C@@H](O)[C@@H](O)CCCC(=O)O [LIPOXIN A4]
Activity [22]: Active
Activity [23]: Active
Imax [3]: 93%
Activity [12]: Active

Compound: CCCCC[C@@H](O)c1nc2ccccc2nc1/C=C/[C@H]1OC(C)(C)O[C@H]1CCCC(=O)OC
Activity [5]: inactive
Activity [10]: Toxic

Imax [2]: 30%
IC50 [19]: 1 pM
Compound: CCC[C@H](O)c1nc2ccccc2nc1/C=C/[C@@H](O)[C@@H](O)CCCC(=O)OC
Imax [18]: 85%
